Results reported in ChEMBL document CHEMBL5107947, “Estimating the cooperativity of PROTAC-induced ternary complexes using 19F NMR displacement assay” (RSC Med Chem, 2021).
Calls of active or inactive are those of the source. No cut-off for these calls is given here.

Key:
[1] = molecular target: T1, Von Hippel-Lindau disease tumor suppressor/Elongin B/Elongin C (Homo sapiens, UniProt P40337); test: Displacement of (2S,4R)-N-(4-bromobenzyl)-4-hydroxy-1-(3,3,3-trifluoropropanoyl)pyrrolidine-2-carboxamide from dual VBC E3 ligase (unknown origin) ternary complex by 19F NMR assay; type: protein-complex assay
In short: (§1)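 Same 19F CPMG displacement format, with spy molecule 19 at 50 μM and VBC at 1 μM. PROTAC was titrated over a range of concentrations, with spy-only and spy+VBC spectra as the 100% and 0% displacement controls. IC50 was read as 50% dissociation of the spy–VBC complex.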

Homo sapiens [2] = organism: Homo sapiens; test: (§2) Co-operativity factor, ratio of Ki for displacement of (2S,4R)-N-(4-bromobenzyl)-4-hydroxy-1-(3,3,3-trifluoropropanoyl)pyrrolidine-2-carboxamide from VBC E3 ligase (unknown origin) binary complex assessed as inhibition constant to Ki for displacement of (2S,4R)-N-(4-bromobenzyl)-4-hydroxy-1-(3,3,3-trifluoropropanoyl)pyrrolidine-2-carboxamide from dual VBC E3 ligase (unknown origin) ternary complex assessed as inhibition constant by ITC assay
[3] = molecular target: T1, Von Hippel-Lindau disease tumor suppressor/Elongin B/Elongin C; test: Displacement of (2S,4R)-N-(4-bromobenzyl)-4-hydroxy-1-(3,3,3-trifluoropropanoyl)pyrrolidine-2-carboxamide from dual VBC E3 ligase (unknown origin) ternary complex assessed as inhibition constant by 19F NMR assay; type: protein-complex assay; in short: as §1
Homo sapiens [4] = organism: Homo sapiens; test: as §2, with “19F NMR” for “ITC”
[5] = molecular target: T1, Von Hippel-Lindau disease tumor suppressor/Elongin B/Elongin C; test: Binding affinity to VCB E3 ligase (unknown origin) assessed as binary equilibrium dissociation constant by 19F NMR assay; type: protein-complex assay
[6] = molecular target: T1, Von Hippel-Lindau disease tumor suppressor/Elongin B/Elongin C; test: Displacement of (2S,4R)-N-(4-bromobenzyl)-4-hydroxy-1-(3,3,3-trifluoropropanoyl)pyrrolidine-2-carboxamide from VBC E3 ligase (unknown origin) binary complex assessed as inhibition constant by 19F NMR assay; type: protein-complex assay
In short: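 Binary competition by 19F CPMG NMR, without Brd4(2): spy molecule 19 at 50 μM, VBC at 1 μM, titrated with increasing PROTAC concentrations. Spy molecule alone and spy molecule plus VBC served as 100% and 0% displacement references.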

[7] = molecular target: T1, Von Hippel-Lindau disease tumor suppressor/Elongin B/Elongin C; test: (§3) Displacement of (2S,4R)-N-(4-bromobenzyl)-4-hydroxy-1-(3,3,3-trifluoropropanoyl)pyrrolidine-2-carboxamide from VBC E3 ligase (unknown origin) binary complex by 19F NMR assay; type: protein-complex assay
In short: (§4)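 Competitive 19F CPMG NMR displacement of spy molecule 19 (50 μM) from VBC (1 μM) across a titration of PROTAC concentrations. Free spy alone and spy with VBC served as the 100% and 0% displacement controls. For ternary runs Brd4(2) was present at 10 μM.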

[8] = Displacement of (2S,4R)-N-(4-bromobenzyl)-4-hydroxy-1-(3,3,3-trifluoropropanoyl)pyrrolidine-2-carboxamide from BRD3 bromodomain 1/VBC E3 ligase (unknown origin) ternary complex assessed as inhibition constant by 19F NMR assay; parameters: species or system Homo sapiens
[9] = Displacement of (2S,4R)-N-(4-bromobenzyl)-4-hydroxy-1-(3,3,3-trifluoropropanoyl)pyrrolidine-2-carboxamide from BRD3 bromodomain 2/VBC E3 ligase (unknown origin) ternary complex assessed as inhibition constant by 19F NMR assay; parameters: species or system Homo sapiens
[10] = Displacement of (2S,4R)-N-(4-bromobenzyl)-4-hydroxy-1-(3,3,3-trifluoropropanoyl)pyrrolidine-2-carboxamide from BRD3 bromodomain 2/VBC E3 ligase (unknown origin) ternary complex by 19F NMR assay; parameters: species or system Homo sapiens
[11] = Displacement of (2S,4R)-N-(4-bromobenzyl)-4-hydroxy-1-(3,3,3-trifluoropropanoyl)pyrrolidine-2-carboxamide from BRD3 bromodomain 1/VBC E3 ligase (unknown origin) ternary complex by 19F NMR assay; parameters: species or system Homo sapiens
[12] = molecular target: Von Hippel-Lindau disease tumor suppressor/Elongin B/Elongin C (Homo sapiens) (UniProt P40337+Q15370+Q15369); test: as §3; type: protein-complex assay; in short: as §4
[13] = molecular target: T2, von Hippel-Lindau disease tumor suppressor/Bromodomain-containing protein 4/Elongin-B/Elongin-C (Homo sapiens, UniProt O60885+P40337+Q15369+Q15370); test: Displacement of (2S,4R)-N-(4-bromobenzyl)-4-hydroxy-1-(3,3,3-trifluoropropanoyl)pyrrolidine-2-carboxamide from BRD4 bromodomain 2/VBC E3 ligase (unknown origin) ternary complex by 19F NMR assay; type: protein assay
In short: (§5)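 19F CPMG NMR displacement of spy molecule 19 (50 μM) from VBC (1 μM) with increasing PROTAC concentrations, in the presence of 10 μM Brd4(2). Spectra of free spy molecule and spy molecule with VBC set 100% and 0% displacement.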

Homo sapiens [14] = organism: Homo sapiens; test: as §2, with “BRD4 bromodomain 2/VBC” for “dual VBC”, “19F NMR” for “ITC”
Homo sapiens [15] = organism: Homo sapiens; test: as §2, with “BRD4 bromodomain 2/VBC” for “dual VBC”
[16] = molecular target: T2, von Hippel-Lindau disease tumor suppressor/Bromodomain-containing protein 4/Elongin-B/Elongin-C; test: Displacement of (2S,4R)-N-(4-bromobenzyl)-4-hydroxy-1-(3,3,3-trifluoropropanoyl)pyrrolidine-2-carboxamide from BRD4 bromodomain 2/VBC E3 ligase (unknown origin) ternary complex assessed as inhibition constant by 19F NMR assay; type: protein assay; in short: as §5
Homo sapiens [17] = organism: Homo sapiens; test: as §2, with “BRD4 bromodomain 2/VBC” for “dual VBC”, “SPR” for “ITC”

T1 sequence (P40337 whole entry, looked up): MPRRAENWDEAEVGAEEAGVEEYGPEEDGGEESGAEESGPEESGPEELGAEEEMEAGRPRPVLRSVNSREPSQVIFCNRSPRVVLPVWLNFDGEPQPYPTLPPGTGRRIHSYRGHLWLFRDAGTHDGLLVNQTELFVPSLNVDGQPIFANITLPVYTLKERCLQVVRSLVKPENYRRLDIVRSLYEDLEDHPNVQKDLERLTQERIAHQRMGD
T2 sequence (P40337 whole entry, looked up, other chains not shown): as the sequence (P40337 whole entry, looked up) above
T2 sequence (Q15369 whole entry, looked up, other chains not shown): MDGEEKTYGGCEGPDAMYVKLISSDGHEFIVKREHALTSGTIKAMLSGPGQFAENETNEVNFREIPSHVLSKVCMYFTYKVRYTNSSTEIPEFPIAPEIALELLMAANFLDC
T2 sequence (Q15370 whole entry, looked up, other chains not shown): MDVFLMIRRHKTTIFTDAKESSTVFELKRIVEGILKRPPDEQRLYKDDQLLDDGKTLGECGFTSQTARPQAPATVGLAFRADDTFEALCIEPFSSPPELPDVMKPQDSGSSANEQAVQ
Von Hippel-Lindau disease tumor suppressor/Elongin B/Elongin C (Homo sapiens), sequence (P40337 whole entry, looked up): as the sequence (P40337 whole entry, looked up) above
Von Hippel-Lindau disease tumor suppressor/Elongin B/Elongin C (Homo sapiens), sequence (Q15369 whole entry, looked up): as the sequence (Q15369 whole entry, looked up, other chains not shown) above
Von Hippel-Lindau disease tumor suppressor/Elongin B/Elongin C (Homo sapiens), sequence (Q15370 whole entry, looked up): as the sequence (Q15370 whole entry, looked up, other chains not shown) above

Structure (SMILES)	Kd [5]	Ki [6]	IC50 [7]	IC50 [13]	Ratio Ki (Homo sapiens [14])	Ratio Ki (Homo sapiens [15])	Ki [16]	also measured
Cc1ncsc1-c1ccc(CNC(=O)[C@@H]2C[C@@H](O)CN2C(=O)[C@@H](NC(=O)COCCOCCOCCOCCOCCOCC(=O)N[C@H](C(=O)N2C[C@H](O)C[C@H]2C(=O)NCc2ccc(-c3scnc3C)cc2)C(C)(C)C)C(C)(C)C)cc1								IC50 [1]: 277 nM; Ratio Ki (Homo sapiens [2]): 7; Ki [3]: 39 nM; Ratio Ki (Homo sapiens [4]): 7
Cc1ncsc1-c1ccc(CNC(=O)[C@@H]2C[C@@H](O)CN2C(=O)CC(C)(C)C)cc1C(F)(F)F	67000 nM							
Cc1ncsc1-c1ccc(CNC(=O)[C@@H]2C[C@H](O)CN2C(=O)[C@@H](NC(=O)COCCOCCOCCOCCOCC(=O)N[C@H](C(=O)N2C[C@@H](O)C[C@H]2C(=O)NCc2ccc(-c3scnc3C)cc2)C(C)(C)C)C(C)(C)C)cc1		287 nM	888 nM					
Cc1ncsc1-c1ccc(CNC(=O)[C@@H]2C[C@@H](O)CN2C(=O)[C@@H](NC(=O)COCCOCCOCCNC(=O)C[C@@H]2N=C(c3ccc(Cl)cc3)c3c(sc(C)c3C)-n3c(C)nnc32)C(C)(C)C)cc1								Ki [8]: 118 nM; Ki [9]: 153 nM; IC50 [10]: 708 nM; IC50 [11]: 660 nM
Cc1ncsc1-c1ccc(CNC(=O)[C@@H]2C[C@H](O)CN2C(=O)[C@@H](NC(=O)COCCOCCOCCOCCOCCOCC(=O)N[C@H](C(=O)N2C[C@@H](O)C[C@H]2C(=O)NCc2ccc(-c3scnc3C)cc2)C(C)(C)C)C(C)(C)C)cc1								Activity [12]: Active
Cc1ncsc1-c1ccc(CNC(=O)[C@@H]2C[C@@H](O)CN2C(=O)C(F)(F)F)cc1	25000 nM							
Cc1ncsc1-c1ccc(CNC(=O)[C@@H]2[C@H](F)[C@@H](O)CN2C(=O)[C@@H](NC(=O)COCCOCCOCCNC(=O)C[C@@H]2N=C(c3ccc(Cl)cc3)c3c(sc(C)c3C)-n3c(C)nnc32)C(C)(C)C)cc1		2060 nM	3020 nM	346 nM	29	29	71 nM	
CC(=O)N1c2ccc(-c3ccc(C(=O)NCCOCCOCC(=O)N[C@H](C(=O)N4C[C@H](O)C[C@H]4C(=O)NCc4ccc(-c5scnc5C)cc4)C(C)(C)C)cc3)cc2[C@H](Nc2ccc(Cl)cc2)C[C@@H]1C		529 nM	1210 nM	2110 nM	0.4	0.1	1190 nM	Ratio Ki (Homo sapiens [17]): 0.2
CC(=O)N1c2ccc(-c3ccc(C(=O)NCCOCCOCCOCCOCC(=O)N[C@H](C(=O)N4C[C@H](O)C[C@H]4C(=O)NCc4ccc(-c5scnc5C)cc4)C(C)(C)C)cc3)cc2[C@H](Nc2ccc(Cl)cc2)C[C@@H]1C		471 nM	1140 nM	1310 nM	0.8	0.6	597 nM	Ratio Ki (Homo sapiens [17]): 0.4
O=C(NCc1ccc(Br)cc1)[C@@H]1C[C@@H](O)CN1C(=O)CC(F)(F)F	145000 nM							
